STEP inh – inhibitors of human striatal-enriched phosphatase STEP; recombinant STEP, OMFP fluorogenic substrate, fluorescence; inhibition, % at 20 µM; 360,000 compounds, 0.25% hits; AID 588621;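 active = inhibition at 20 µM, scaled per plate between control wells, above about 37%, limit read from the data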
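Material: STEP (striatal-enriched tyrosine phosphatase) enzyme, cell-free; Compound dosing: 20 µM single dose in 1% DMSO; Technique: fluorescence read at 480 nm ex / 540 nm em; Times: reaction 20 min, ambient temperature; Medium: 50 mM Bis-Tris pH 6.0 with 2.5 mM DTT and 0.005% Tween 20; Also added: OMFP at 25 µM.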
LMPTP inh – blocks human LMPTP phosphatase; recombinant LMPTP-A, OMFP fluorogenic substrate, fluorescence intensity; AID 651560; 360,000 compounds, 0.22% hits; inhibition, % at 20 µM; P24666;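 active = compounds that cut the enzyme signal by at least half of the control window in the single-dose screen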
Target sequence (P24666 whole entry, looked up): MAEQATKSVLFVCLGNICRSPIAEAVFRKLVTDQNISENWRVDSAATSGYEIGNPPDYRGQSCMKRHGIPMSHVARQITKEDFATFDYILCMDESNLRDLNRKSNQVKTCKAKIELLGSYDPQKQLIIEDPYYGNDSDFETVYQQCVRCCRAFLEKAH
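Test system – LMPTP-A phosphatase enzyme · Quantity – 0.625 nM LMPTP-A final · Reagent – OMFP substrate, 400 µM final · Dosing – one test concentration per compound, 20 µM, with 3% DMSO overall · Timing – 50 min enzyme reaction at room temperature, protected from light · Detection – fluorescence intensity · Controls – substrate-only low control, DMSO enzyme-plus-substrate high control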
SUMO1 PPI mod – SUMO1-SIM interaction modulation; SUMO1 binding to a labelled peptide, TR-FRET, 1 h; 360,000 compounds, 0.33% hits; inhibition, % at 20 µM; P63165; in the data active = inhibition above about 37%
Target sequence (P63165 whole entry, looked up): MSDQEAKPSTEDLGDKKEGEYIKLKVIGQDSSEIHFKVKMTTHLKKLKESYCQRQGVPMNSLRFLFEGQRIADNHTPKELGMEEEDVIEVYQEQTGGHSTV
Scp1 inh – Scp-1 (human) phosphatase inhibition; Q9GZU7; AID 493091; Recombinant Scp1, phosphopeptide, malachite green phosphate absorbance; inhibition, % at 20 µM; 340,000 compounds, 0.88% hits;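 active = inhibition above about 50% at 20 µM, limit read from the data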
Target sequence (Q9GZU7 76-261 limits assumed): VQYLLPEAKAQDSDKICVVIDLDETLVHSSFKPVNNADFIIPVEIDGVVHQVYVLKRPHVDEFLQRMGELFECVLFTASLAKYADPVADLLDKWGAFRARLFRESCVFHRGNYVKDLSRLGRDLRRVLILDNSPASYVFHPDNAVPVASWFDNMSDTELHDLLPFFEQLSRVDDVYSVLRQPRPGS
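Material: truncated SCP-1 phosphatase (76-261aa) / Buffer or medium: 50 mM Tris acetate pH 5.5, 0.005% Tween-20, 10 mM MgCl2 / Compound dosing: one concentration, 20 µM, with 1.0% DMSO / Incubation: 45 min room-temperature reaction, 5 min colour, 30 min stabiliser / Detection: colorimetric free-phosphate detection, absorbance 630 nm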
DNMT1 inh – DNMT1 (human) enzyme inhibition. DNMT1 molecular beacon, Hinp1I cleavage, fluorescence. P26358. 360,000 compounds, 0.83% hits. inhibition (reported as % activation of signal), % at 10 µM; in the data active = inhibition above about 50%
Beacon interf DR – shows spectral interference in the DNMT1 beacon assay. 200 tested, under 10 active. shares compounds with DNMT1 inh. IC50, µM. molecular beacon fluorescence, spectral interference counter-screen
DNMT1 inh conf – DNMT1 inhibition confirmation, single concentration; shares compounds with DNMT1 inh; DNMT1 molecular beacon HinP1I cleavage, fluorescence; inhibition, % at 10 µM; 2,300 compounds, 8% hits; AID 602385;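 active = average inhibition of at least 30% in the single-concentration confirmation test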
DNMT1 interf – beacon fluorescence artifact counter-screen. activation (fluorescence interference), % at 10 µM. DNMT1 molecular beacon spectral interference counterscreen, fluorescence 485/520. AID 602387. 2,300 compounds, 1% hits. shares compounds with DNMT1 inh;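 active = activation of at least 30% at 10 µM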;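 also: DNMT1 catalytic domain with a HinP1I cleavage step and a FAM/dabcyl DNA beacon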
STEP conf – STEP (human) phosphatase inhibition, single concentration confirmation; shares compounds with STEP inh; recombinant STEP, OMFP fluorogenic substrate, fluorescence; inhibition, % at 20 µM; 520 compounds, 32% hits
Hits are given with their value; i = inactive; nt = no result given. This is a sample that favours compounds with a hit; in the whole collection about 1.7% have one here. Unless noted, no rule for the calls is given here.

SMILES | STEP inh | LMPTP inh | SUMO1 PPI mod | Scp1 inh | DNMT1 inh | DNMT1 inh conf | DNMT1 interf | others
CCCSC1=N/C(=C\C=C\c2ccco2)C(=O)S1 | i | 56 | i | 69 | 106 | i | i
C=CCSc1nc2sc3c(c2c(=O)n1-c1ccc(C)cc1)CCN(C)C3 | i | i | i | i | i | nt | nt
O=C(Nc1ccccc1Oc1cccnc1)C1CCCN(C/C=C/c2ccccc2)C1 (stereo unspecified) | i | i | i | i | i | nt | nt
CC1(C)CC(NC(=O)c2ccccc2)CC(C)(C)N1 | i | i | i | i | 100.8 | i | i
CSc1ccc(C=NNc2ccc(S(=O)(=O)Nc3ccccc3C(=O)O)cc2[N+](=O)[O-])cc1 | 44 | 91 | 96 | i | 86 | 55 | i | Beacon interf DR=i;STEP conf=59
CC(C=NNC(=O)C(=O)NN=CC(C)=Cc1ccccc1)=Cc1ccccc1 | i | i | i | i | 63 | i | i
CC(=O)CCC(=O)N1CCCC(N2CCN(c3cccc(Cl)c3)CC2)C1 (stereo unspecified) | i | i | i | i | i | nt | nt
CC(C)[C@H](NC(=O)[C@H](Cc1ccccc1)n1c(=O)[nH]c2ccccc2c1=O)C(=O)N1CCC[C@H]1C(=O)O | i | i | i | i | i | nt | nt
Cn1c(=O)c(NC2CCCCC2)c2c3c(cccc31)C(=O)c1ccccc1-2 | i | i | i | i | i | nt | nt
O=C(CN(C(=O)c1csnn1)c1ccccc1Cl)NC1CCCC1 | i | i | i | i | i | nt | nt
CCOC(=O)c1nn(-c2ccc(F)cc2)c(=O)cc1OCC(=O)Nc1ccc(OCC)cc1 | i | i | i | i | 69 | 80 | i | Beacon interf DR=i
COc1ccc2nc(/C(C#N)=C\c3ccc(C(=O)O)cc3)[nH]c2c1 | i | i | i | i | i | nt | nt
CC1(C(=O)NS(=O)(=O)Cc2cccc(Cl)c2)CCN1C(=O)c1ccc(C2CCCCC2)cc1 (stereo unspecified) | i | i | i | nt | 78.2 | i | i
CCOc1ccccc1N1CCN(C(=S)Nc2ccc(S(=O)(=O)Nc3ncccn3)cc2)CC1 | i | i | i | i | i | nt | nt
COc1ccc(N2CCN(C(CNC(=O)C(=O)NCCc3c[nH]c4ccccc34)c3ccco3)CC2)cc1 (stereo unspecified) | i | i | i | i | 78 | i | i
COc1ccc(NC(=S)Nc2ccc3nc(C)c(C)nc3c2)cc1 | i | i | i | i | i | nt | nt
Cc1ccc(NC(=O)NN2CCN(C)CC2)cc1C | i | i | i | i | i | nt | nt
CC[C@]12c3[nH]c4ccc(OC)cc4c3CCN1C(=O)C(CC(=O)NCc1ccco1)C[C@@H]2C(=O)N1CCN(C(=O)c2ccco2)CC1 (stereo partly specified) | i | i | i | i | i | nt | nt
CCc1nc2ccc(C(=O)N3CCN(C(C)=O)CC3)cn2c1N(C=O)Cc1ccc(OC)cc1 | i | i | i | nt | i | nt | nt
CCOC(=O)CC(NS(=O)(=O)c1ccc2[nH]cc(C(=O)O)c(=O)c2c1)c1ccc(OCC)c(OC)c1 (stereo unspecified) | 74 | i | i | i | 73 | i | i | STEP conf=25
Cc1cc[n+](CC(=O)c2cccc([N+](=O)[O-])c2)c2ccccc12 | i | i | i | i | 53 | 43 | i | Beacon interf DR=i
N#Cc1ccccc1S(=O)(=O)NC(=O)[C@H]1O[C@@H](n2cnc3c(N)ncnc32)[C@H](O)[C@@H]1O | i | i | i | nt | 84 | i | i
CCOc1ccc(OCC)c(NC(=O)CCSCCc2ccccn2)c1 | 97 | i | i | i | 89 | i | i | STEP conf=i
CCOc1ccc(S(=O)(=O)NCC(=O)NC2CCCCC2)cc1 | i | i | i | i | i | nt | nt
O=C(O)C(O)c1ccccc1 (stereo unspecified) | i | i | i | i | i | nt | nt
Cc1ccc(-c2nc3ccccc3o2)cc1NC(=S)NC(=O)c1cccs1 | i | i | i | i | 55 | i | i
COc1ccc(CCNC(=S)NNC(=O)c2c(Br)c(C)nn2C)cc1OC | i | i | i | i | i | nt | nt
Cc1ccc(Cn2c(/C=C/c3ccco3)nc3ccccc32)cc1 | i | i | i | i | 76 | i | i

High-throughput results deposited in PubChem by Sanford-Burnham Center for Chemical Genomics.
